# Measured values of several laboratories.
# Target: Testis-specific serine/threonine-protein kinase 1 (TSSK1B, Homo sapiens, UniProt Q9BXA7)
# Residues used in one study (Q9BXA7 1-367): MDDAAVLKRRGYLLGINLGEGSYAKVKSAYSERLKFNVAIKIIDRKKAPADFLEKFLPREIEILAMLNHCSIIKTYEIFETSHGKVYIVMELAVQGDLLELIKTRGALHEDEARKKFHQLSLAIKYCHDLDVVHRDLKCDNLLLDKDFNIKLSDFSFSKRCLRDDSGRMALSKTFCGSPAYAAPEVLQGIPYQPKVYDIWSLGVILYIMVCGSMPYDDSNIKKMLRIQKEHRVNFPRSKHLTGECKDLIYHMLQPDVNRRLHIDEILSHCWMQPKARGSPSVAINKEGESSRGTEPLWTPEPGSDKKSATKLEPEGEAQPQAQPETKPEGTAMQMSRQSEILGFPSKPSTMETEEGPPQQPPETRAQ
SMILES,observed,technique,concentration,remaining binding [%]
CNC(=O)Nc1ccc2c(c1)CC[C@@]21OC(=O)N(CC(=O)N(Cc2ccc(F)cc2)[C@@H](C)C(F)(F)F)C1=O,cell-free assay,competition with immobilised ligand,1 µM,84
CNC(=O)[C@@H]1CC[C@@H](n2c(-c3ccc4cnccc4c3)nc3ccc(C(=O)NCc4cccc(C(N)=O)c4)cc32)C1,binding,competition with immobilised ligand,1 µM,93
COc1ccc2c(c1)O[C@@H](c1ccc(OC)c(OC)c1)C[C@H]2NC(=O)C1(c2ccc3c(c2)OC(F)(F)O3)CC1,cell-free assay,competition with immobilised ligand,1 µM,100
Cc1cnc(Nc2ccc(C(=O)N3CCC(N4CCCC4)CC3)cc2)nc1-c1cc2ccccc2s1,binding,competition with immobilised ligand,1 µM,85
NS(=O)(=O)c1cc(NC(=O)Cc2ccccc2)ccc1Oc1cccc(Cl)c1,cell-free assay,competition with immobilised ligand,1 µM,100
C=CC(=O)N1CCC(C(=O)NCC(=O)N2CCN(c3nc(-c4cnc(N)nc4C(F)F)nc(N4CCOCC4)n3)CC2)CC1,binding,competition with immobilised ligand,1 µM,95
CCN1CCN(Cc2ccc(C(=O)Nc3ccc(C)c(Oc4ccc5c(c4)CC(=O)N5)c3)cc2C(F)(F)F)CC1,binding,competition with immobilised ligand,1 µM,93
COc1cnc(Nc2cccc(S(N)(=O)=O)c2)nc1N1CCN(c2ccccc2)CC1,binding,competition with immobilised ligand,1 µM,100
F[C@@H]1CCN(c2nccc(-c3cnn4ncccc34)n2)C1,binding,,1 µM,100
FC(F)(F)Oc1cccc(-c2cnc3ccc(-c4ccncc4)nn23)c1,binding,competition with immobilised ligand,5 µM,83
CC1CCCN1c1nccc(-c2cnn3ncccc23)n1 (stereo not shown),binding,,1 µM,100
NS(=O)(=O)c1cc(NC(=O)C2(c3ccccc3Cl)CC2)ccc1Oc1cccc(Cl)c1,cell-free assay,competition with immobilised ligand,1 µM,100
C[C@@H]1CN(c2ccc3ncc(-c4ccc5[nH]nc(C6CC6)c5c4)n3n2)C[C@H](C)O1,binding,competition with immobilised ligand,50 nM,78
CN(C)c1nccc(-c2cnn3ncccc23)n1,binding,,1 µM,100
O=C(c1ccc(Nc2nccc(-c3cc4ccccc4s3)n2)cc1)N1CCC(N2CCCC2)CC1,binding,competition with immobilised ligand,1 µM,100
Cc1cnn2ncc(-c3ccnc(N(C)C)n3)c2c1,binding,,1 µM,100
COc1cc(-c2cn(C3CCc4ccccc4N(CC(F)(F)F)C3=O)nn2)ccc1-n1ccc(C)n1 (stereo not shown),cell-free assay,competition with immobilised ligand,1 µM,83
O=C(c1ccc(Nc2ncc(Cl)c(-c3cc4ccccc4s3)n2)cc1)N1CCC(N2CCCC2)CC1,binding,competition with immobilised ligand,1 µM,85
C[C@H]1CCN(c2nccc(-c3cnn4ncccc34)n2)C1,binding,,1 µM,98
CC(C)CC(=O)N1CCc2nc(-c3ccc(Br)cc3)nc(N(C)Cc3ccccc3)c2C1,cell-free assay,competition with immobilised ligand,0.1 µM,99
O=C(NCC1CCOCC1)c1n[nH]cc1NC(=O)c1c(F)cccc1F,binding,competition with immobilised ligand,1 µM,97
N[C@@H]1CCN(c2nccc(-c3cnn4ncccc34)n2)C1,binding,,1 µM,97
CC(C)(C)c1ccc(-c2nc(CBr)nn2-c2cccc(O)c2)cc1,cell-free assay,competition with immobilised ligand,10 µM,81
CCC(=N\O)/C(C)=C/c1ccc(F)cc1,cell-free assay,competition with immobilised ligand,1 µM,82
CN(C)c1ncc(F)c(-c2cnn3ncccc23)n1,binding,,1 µM,100
